Measurements: ChEMBL document CHEMBL1156517, “Targeting thyroid hormone receptor-beta agonists to the liver reduces cholesterol and triglycerides and improves the therapeutic index” (Proc Natl Acad Sci U S A, 2007)

Tests used:
Design in all cases: dose 5 mg/kg, route oral
Conditions in all cases: in vivo
Heart [1] = experiment: Biodistribution in Sprague-Dawley rat heart at 5 mg/kg, po after 3 hrs; type: ADME, organism-based
How it was run: (§1)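 Male SD rats (n = 4 per group) were dosed orally with [¹⁴C]-labelled prodrug at 5 mg/kg. Animals were killed 3 or 24 h after dosing. Harvested tissues, blood and plasma were processed and analysed directly for radioactivity by liquid scintillation counting.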

[2] = Biodistribution in Sprague-Dawley rat pituitary gland at 5 mg/kg, po after 24 hrs; type: ADME, organism-based; how it was run: as §1
Prostate gland [3] = experiment: Biodistribution in Sprague-Dawley rat prostate at 5 mg/kg, po after 24 hrs; type: ADME, organism-based; how it was run: as §1
Blood [4] = experiment: Biodistribution in Sprague-Dawley rat blood at 5 mg/kg, po after 3 hrs; type: ADME, organism-based; how it was run: as §1
[5] = Biodistribution in Sprague-Dawley rat eyes at 5 mg/kg, po after 24 hrs; type: ADME, organism-based, Eye; how it was run: as §1
Thyroid gland [6] = experiment: Biodistribution in Sprague-Dawley rat thyroid at 5 mg/kg, po after 3 hrs; type: ADME, organism-based
How it was run: (§2)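 Male SD rats (n = 4 per group) were given [¹⁴C]-labelled compound at 5 mg/kg per os. They were killed 3 and 24 h after dosing. Harvested tissues were processed and radioactivity was measured directly by liquid scintillation counting.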

[7] = Biodistribution in Sprague-Dawley rat large intestine C&W at 5 mg/kg, po after 24 hrs; type: ADME, organism-based; how it was run: as §1
Adrenal gland [8] = experiment: Biodistribution in Sprague-Dawley rat adrenal gland at 5 mg/kg, po after 24 hrs; type: ADME, organism-based; how it was run: as §1
Kidney [9] = experiment: Biodistribution in Sprague-Dawley rat kidney at 5 mg/kg, po after 3 hrs; type: ADME, organism-based; how it was run: as §1
Spleen [10] = experiment: Biodistribution in Sprague-Dawley rat spleen at 5 mg/kg, po after 24 hrs; type: ADME, organism-based; how it was run: as §1
[11] = Biodistribution in Sprague-Dawley rat small intestine at 5 mg/kg, po after 3 hrs; type: ADME, organism-based; how it was run: as §1
Testes [12] = experiment: Biodistribution in Sprague-Dawley rat testes at 5 mg/kg, po after 3 hrs; type: ADME, organism-based, Testis; how it was run: as §2
Zone of skin [13] = experiment: Biodistribution in Sprague-Dawley rat skin at 5 mg/kg, po after 24 hrs; type: ADME, organism-based; how it was run: as §1
[14] = Biodistribution in Sprague-Dawley rat small intestine C&W at 5 mg/kg, po after 3 hrs; type: ADME, organism-based; how it was run: as §1
[15] = Biodistribution in Sprague-Dawley rat stomach C&W at 5 mg/kg, po after 24 hrs; type: ADME, organism-based; how it was run: as §2
[16] = Biodistribution in Sprague-Dawley rat large intestine at 5 mg/kg, po after 24 hrs; type: ADME, organism-based; how it was run: as §1
Brain [17] = experiment: Biodistribution in Sprague-Dawley rat brain at 5 mg/kg, po after 24 hrs; type: ADME, organism-based; how it was run: as §1
[18] = Biodistribution in Sprague-Dawley rat eyes at 5 mg/kg, po after 3 hrs; type: ADME, organism-based, Eye; how it was run: as §1
Heart [19] = experiment: Biodistribution in Sprague-Dawley rat heart at 5 mg/kg, po after 24 hrs; type: ADME, organism-based; how it was run: as §1
[20] = Biodistribution in Sprague-Dawley rat mesenteric lymph at 5 mg/kg, po after 24 hrs; type: ADME, organism-based, Mesenteric lymph node; how it was run: as §1
Adrenal gland [21] = experiment: Biodistribution in Sprague-Dawley rat adrenal gland at 5 mg/kg, po after 3 hrs; type: ADME, organism-based; how it was run: as §1
[22] = Biodistribution in Sprague-Dawley rat large intestine C&W at 5 mg/kg, po after 3 hrs; type: ADME, organism-based; how it was run: as §1
Thyroid gland [23] = experiment: Biodistribution in Sprague-Dawley rat thyroid at 5 mg/kg, po after 24 hrs; type: ADME, organism-based; how it was run: as §2
Plasma [24] = experiment: Biodistribution in Sprague-Dawley rat plasma at 5 mg/kg, po after 24 hrs; type: ADME, organism-based; how it was run: as §1
[25] = Biodistribution in Sprague-Dawley rat small intestine C&W at 5 mg/kg, po after 24 hrs; type: ADME, organism-based; how it was run: as §1
[26] = Biodistribution in Sprague-Dawley rat femur bone at 5 mg/kg, po after 24 hrs; type: ADME, organism-based, Bone element; how it was run: as §1
[27] = Biodistribution in Sprague-Dawley rat femur bone at 5 mg/kg, po after 3 hrs; type: ADME, organism-based, Bone element; how it was run: as §1
Lung [28] = experiment: Biodistribution in Sprague-Dawley rat lung at 5 mg/kg, po after 24 hrs; type: ADME, organism-based; how it was run: as §1
Testes [29] = experiment: Biodistribution in Sprague-Dawley rat testes at 5 mg/kg, po after 24 hrs; type: ADME, organism-based, Testis; how it was run: as §2
Prostate gland [30] = experiment: Biodistribution in Sprague-Dawley rat prostate at 5 mg/kg, po after 3 hrs; type: ADME, organism-based; how it was run: as §1
[31] = Biodistribution in Sprague-Dawley rat stomach at 5 mg/kg, po after 24 hrs; type: ADME, organism-based; how it was run: as §2
[32] = Biodistribution in Sprague-Dawley rat stomach at 5 mg/kg, po after 3 hrs; type: ADME, organism-based; how it was run: as §2
[33] = Biodistribution in Sprague-Dawley rat bone marrow at 5 mg/kg, po after 3 hrs; type: ADME, organism-based; how it was run: as §1
Thymus [34] = experiment: Biodistribution in Sprague-Dawley rat thymus at 5 mg/kg, po after 3 hrs; type: ADME, organism-based; how it was run: as §2
[35] = Biodistribution in Sprague-Dawley rat large intestine at 5 mg/kg, po after 3 hrs; type: ADME, organism-based
How it was run: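 Male SD rats (n = 4 per group) were given a single oral dose of [¹⁴C]-labelled prodrug at 5 mg/kg. They were killed at 3 and 24 h after dosing. Harvested tissues were processed and analysed directly by liquid scintillation counting to give tissue radioactivity concentrations.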

[36] = Biodistribution in Sprague-Dawley rat pituitary gland at 5 mg/kg, po after 3 hrs; type: ADME, organism-based; how it was run: as §1
[37] = Biodistribution in Sprague-Dawley rat urinary bladder at 5 mg/kg, po after 3 hrs; type: ADME, organism-based; how it was run: as §2
Liver [38] = experiment: Biodistribution in Sprague-Dawley rat liver at 5 mg/kg, po after 24 hrs; type: ADME, organism-based; how it was run: as §1
[39] = Biodistribution in Sprague-Dawley rat mesenteric lymph at 5 mg/kg, po after 3 hrs; type: ADME, organism-based, Mesenteric lymph node; how it was run: as §1
Muscle tissue [40] = experiment: Biodistribution in Sprague-Dawley rat muscle at 5 mg/kg, po after 3 hrs; type: ADME, organism-based; how it was run: as §1
[41] = Biodistribution in Sprague-Dawley rat epididymal fat at 5 mg/kg, po after 3 hrs; type: ADME, organism-based, Adipose tissue; how it was run: as §1
[42] = Biodistribution in Sprague-Dawley rat cervical lymph node at 5 mg/kg, po after 3 hrs; type: ADME, organism-based; how it was run: as §1
Spleen [43] = experiment: Biodistribution in Sprague-Dawley rat spleen at 5 mg/kg, po after 3 hrs; type: ADME, organism-based; how it was run: as §2
Pancreas [44] = experiment: Biodistribution in Sprague-Dawley rat pancreas at 5 mg/kg, po after 3 hrs; type: ADME, organism-based; how it was run: as §1
[45] = Biodistribution in Sprague-Dawley rat urinary bladder at 5 mg/kg, po after 24 hrs; type: ADME, organism-based; how it was run: as §2
Liver [46] = experiment: Biodistribution in Sprague-Dawley rat liver at 5 mg/kg, po after 3 hrs; type: ADME, organism-based; how it was run: as §1
Thymus [47] = experiment: Biodistribution in Sprague-Dawley rat thymus at 5 mg/kg, po after 24 hrs; type: ADME, organism-based; how it was run: as §2
Lung [48] = experiment: Biodistribution in Sprague-Dawley rat lung at 5 mg/kg, po after 3 hrs; type: ADME, organism-based; how it was run: as §1
[49] = Biodistribution in Sprague-Dawley rat small intestine at 5 mg/kg, po after 24 hrs; type: ADME, organism-based; how it was run: as §1
[50] = Biodistribution in Sprague-Dawley rat stomach C&W at 5 mg/kg, po after 3 hrs; type: ADME, organism-based; how it was run: as §2
[51] = Biodistribution in Sprague-Dawley rat bone marrow at 5 mg/kg, po after 24 hrs; type: ADME, organism-based; how it was run: as §1
Zone of skin [52] = experiment: Biodistribution in Sprague-Dawley rat skin at 5 mg/kg, po after 3 hrs; type: ADME, organism-based; how it was run: as §1
[53] = Biodistribution in Sprague-Dawley rat cervical lymph node at 5 mg/kg, po after 24 hrs; type: ADME, organism-based; how it was run: as §1
[54] = Biodistribution in Sprague-Dawley rat epididymal fat at 5 mg/kg, po after 24 hrs; type: ADME, organism-based, Adipose tissue; how it was run: as §1
Kidney [55] = experiment: Biodistribution in Sprague-Dawley rat kidney at 5 mg/kg, po after 24 hrs; type: ADME, organism-based; how it was run: as §1
Plasma [56] = experiment: Biodistribution in Sprague-Dawley rat plasma at 5 mg/kg, po after 3 hrs; type: ADME, organism-based; how it was run: as §1
Brain [57] = experiment: Biodistribution in Sprague-Dawley rat brain at 5 mg/kg, po after 3 hrs; type: ADME, organism-based; how it was run: as §1
Pancreas [58] = experiment: Biodistribution in Sprague-Dawley rat pancreas at 5 mg/kg, po after 24 hrs; type: ADME, organism-based; how it was run: as §1
Muscle tissue [59] = experiment: Biodistribution in Sprague-Dawley rat muscle at 5 mg/kg, po after 24 hrs; type: ADME, organism-based; how it was run: as §1
Blood [60] = experiment: Biodistribution in Sprague-Dawley rat blood at 5 mg/kg, po after 24 hrs; type: ADME, organism-based; how it was run: as §1

In the case of Cc1cc(OCP2(=O)OCC[C@@H](c3cccc(Cl)c3)O2)cc([14CH3])c1Cc1ccc(O)c(C(C)C)c1 (stereo not given in full), the Drug uptake (Heart [1]) is reported as 0.36 nmol/g, the Drug uptake [2] is reported as 0.02 nmol/g and the Drug uptake (Prostate gland [3]) is reported as 0.03 nmol/g. For the same compound, the Drug uptake (Blood [4]) was 0.12 nmol/g, the Drug uptake [5] was 0.01 nmol/g and the Drug uptake (Thyroid gland [6]) was 0.2 nmol/g. It also gave a Drug uptake [7] of 2.5 nmol/g, a Drug uptake (Adrenal gland [8]) of 0.09 nmol/g and a Drug uptake (Kidney [9]) of 0.48 nmol/g. It also gave a Drug uptake (Spleen [10]) of 0.01 nmol/g, a Drug uptake [11] of 28.56 nmol/g and a Drug uptake (Testes [12]) of 0.03 nmol/g. For the same compound, the Drug uptake (Zone of skin [13]) was 0.15 nmol/g, the Drug uptake [14] was 39.69 nmol/g and the Drug uptake [15] was 0.06 nmol/g. The Drug uptake [16] was 0.64 nmol/g, the Drug uptake (Brain [17]) was 0.01 nmol/g and the Drug uptake [18] was 0.04 nmol/g. The Drug uptake (Heart [19]) was 0.05 nmol/g, the Drug uptake [20] was 0.05 nmol/g and the Drug uptake (Adrenal gland [21]) was 0.77 nmol/g. It also gave a Drug uptake [22] of 4.68 nmol/g, a Drug uptake (Thyroid gland [23]) of 0.03 nmol/g and a Drug uptake (Plasma [24]) of 0.05 nmol/g. The Drug uptake [25] was 0.2 nmol/g, the Drug uptake [26] was 0.02 nmol/g and the Drug uptake [27] was 0.14 nmol/g. For the same compound, the Drug uptake (Lung [28]) was 0.04 nmol/g, the Drug uptake (Testes [29]) was 0.04 nmol/g and the Drug uptake (Prostate gland [30]) was 0.12 nmol/g. The Drug uptake [31] was 0.22 nmol/g, the Drug uptake [32] was 76.96 nmol/g and the Drug uptake [33] was 0.06 nmol/g. For the same compound, the Drug uptake (Thymus [34]) was 0.09 nmol/g, the Drug uptake [35] was 1.23 nmol/g and the Drug uptake [36] was 0.09 nmol/g. For the same compound, the Drug uptake [37] was 0.18 nmol/g, the Drug uptake (Liver [38]) was 3.67 nmol/g and the Drug uptake [39] was 16.61 nmol/g. For the same compound, the Drug uptake (Muscle tissue [40]) was 0.07 nmol/g, the Drug uptake [41] was 0.15 nmol/g and the Drug uptake [42] was 0.12 nmol/g. It also gave a Drug uptake (Spleen [43]) of 2.57 nmol/g, a Drug uptake (Pancreas [44]) of 0.25 nmol/g and a Drug uptake [45] of 0.05 nmol/g. The Drug uptake (Liver [46]) was 6.67 nmol/g, the Drug uptake (Thymus [47]) was 0.01 nmol/g and the Drug uptake (Lung [48]) was 0.31 nmol/g. For the same compound, the Drug uptake [49] was 0.4 nmol/g, the Drug uptake [50] was 24.52 nmol/g and the Drug uptake [51] was 0.01 nmol/g. The Drug uptake (Zone of skin [52]) was 0.08 nmol/g, the Drug uptake [53] was 0.03 nmol/g and the Drug uptake [54] was 0.55 nmol/g. For the same compound, the Drug uptake (Kidney [55]) was 0.14 nmol/g, the Drug uptake (Plasma [56]) was 0.15 nmol/g and the Drug uptake (Brain [57]) was 0.03 nmol/g. It also gave a Drug uptake (Pancreas [58]) of 0.25 nmol/g, a Drug uptake (Muscle tissue [59]) of 0.01 nmol/g and a Drug uptake (Blood [60]) of 0.05 nmol/g.
